Measurements taken from PubChem BioAssay AID573 (SRMLSC, 2007).
Screen size: about 65,000 compounds; about 1,400 (2.2%) were called active. What follows is part of a selection rich in actives, with near analogues and random picks from the rest. Unmarked numbers belong to inactive results.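 How the source made its calls: active means growth inhibition at or above a cutoff equal to the mean over every tested compound plus 3 SD (cut at about 60% in these data); inactive means the rest.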

Assay: E. coli ΔtolC antibacterial growth inhibition – strain BW25113 ΔtolC::kan, 384-well, primary screen (AID 573)
Conditions: E. coli BW25113 tolC mutant growth, OD615; stronger effect = higher value; screened at 10 µM (by protocol)
Outline: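 Test system: E. coli BW25113 ΔtolC::kan bacteria | Medium: Kanamycin-containing LB broth (50 µg/mL) | Dosing: One dose of 10 µM final | Times: 20 h incubation with compound, 37 °C | Detection: Optical density read at 615 nm | Read-out basis: Percent growth inhibition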

Compared with `COc1ccc(OC)c(CNC(=O)C2CCCN(c3nc4ccccc4o3)C2)c1` (centres undefined), `COc1cc(OC)cc(C(=O)Nc2ccc(-c3nc4ccccc4o3)c(O)c2)c1` is higher in growth inhibition: 1.68% for the first, 19.7% for the second.

First: Cc1cc(C(F)(F)F)c(C#N)c(SCC(=O)NC2CC2)n1
Second: COCc1cc(C)nc(SCC(=O)Nc2cccc(C)c2)c1C#N
The growth inhibition of the first is higher: 16.2% for the first, -0.31% for the second.

Compared with `N#Cc1nc(Cc2cccc3ccccc23)oc1NCc1ccc2c(c1)OCO2`, `CCOc1ccc(Nc2oc(Cc3ccccc3)nc2C#N)cc1` is lower in growth inhibition: 57.4% for the first, 31.9% for the second.

First: C=CCn1cnc2scc(-c3ccccc3)c2c1=O
Second: Cc1nc2nc(COc3ccccc3)[nH]n2c(=O)c1C
The growth inhibition of the first is lower: 6.35% for the first, 11.6% for the second.

Going from `C=CCn1c(SCc2nnc(-c3ccccc3)o2)nnc1C(O)c1ccccc1` (centres undefined) to `O=C(CSc1nc2ccccc2o1)N1CCN(c2ccccc2)CC1`, the growth inhibition rises from 0.17% to 5.08%.

First: Cc1nc(SCC(=O)Nc2cc(C)on2)c2c3c(sc2n1)CCCC3
Second: COCCn1c(C)cc(C(=O)CSc2ncnc3sc4c(c23)CCC4)c1C
The growth inhibition of the first is higher: 12.3% for the first, 0.17% for the second.

Going from `CC(=O)c1sc2nc(SCC(=O)N3CCCCC3)[nH]c(=O)c2c1C` to `CCOC(=O)c1c(NC(=O)CSc2nnc(CN3CCOCC3)n2C)sc2c1CCCC2`, the growth inhibition falls from 8.81% to 5.6%.

First: COc1ccc(Nc2cc(C)nc(-n3nc(C)cc3C)n2)cc1
Second: COc1ccc(-n2c(SCC(=O)OC(C)C)nnc2-c2ccccn2)cc1
The growth inhibition of the first is higher: 17.6% for the first, 4.58% for the second.

Going from `CCCOC(=O)C1=C(C)NC2=C(C(=O)C(C(=O)OC)C(C)C2)C1c1ccc(N(C)C)cc1` (centres undefined) to `CCCCC(=O)N(c1ccc(OC)cc1)C1C=CS(=O)(=O)C1` (centres undefined), the growth inhibition falls from 16% to -9.87%.

Going from `Cn1c(=O)[nH]c(=O)c2c1nc(N(CCO)Cc1ccccc1)n2Cc1ccccc1Cl` to `COc1ccccc1Nc1ncnc2c1oc1ccccc12`, the growth inhibition falls from 0.78% to -1.75%.

Going from `O=C(NCc1cccs1)C1CCN(S(=O)(=O)c2ccc3c(c2)OCCO3)CC1` to `COc1ccc(S(=O)(=O)N2CCOCC2)cc1C(=O)Nc1nc2ccccc2s1`, the growth inhibition falls from -14.5% to -15.6%.

First: COc1ccc(CCNS(=O)(=O)c2ccc(F)cc2)cc1OC
Second: COc1ccc(CCNC(=O)c2cc3sccc3n2C)cc1OC
The growth inhibition of the first is lower: -5.35% for the first, 7.67% for the second.

Going from `COC(=O)COc1ccc(S(=O)(=O)Nc2ccc(NC(C)=O)cc2)cc1` to `O=C(O)c1ccc(NS(=O)(=O)c2cccc3nsnc23)cc1`, the growth inhibition falls from -1.6% to -25%.

Compared with `COc1ncnc2sc3c(c12)CCCC3`, `c1nnc2c3c4c(sc3ncn12)CCC4` is lower in growth inhibition: 2.48% for the first, -4.55% for the second.

Compared with `CCOC(=O)N1CCN(S(=O)(=O)c2ccc(C(=O)Nc3ccc(F)cc3F)cc2)CC1`, `Cc1ccccc1OCC(=O)Nc1ccc(N2CCN(C(=O)C(C)C)CC2)c(Cl)c1` is higher in growth inhibition: -4.51% for the first, 42.8% for the second.

Compared with `c1csc(-c2nc(-c3ccncc3)no2)c1`, `Nc1nonc1-c1nc2ccccc2n1Cc1ccc(F)cc1` is lower in growth inhibition: 1.08% for the first, -8.77% for the second.

Compared with `Cc1cccc(C(=O)Nc2ccc(CC(=O)O)cc2)c1`, `Cc1cccc2nc(CNc3ccc(F)cc3)cn12` is higher in growth inhibition: -16% for the first, 4.83% for the second.

First: COC(=O)c1sc(=S)n(-c2ccccc2)c1N
Second: CCOC(=O)C1C(=O)NC(N2CCN(c3ccccc3)CC2)=NC1c1ccco1 (centres undefined)
The growth inhibition of the first is lower: -12.6% for the first, -7.5% for the second.

Compared with `COc1ccc(-c2csc(N3CCN(Cc4ccc5c(c4)OCO5)CC3)n2)cc1`, `O=C(CN1CCN(c2nc(-c3ccccc3)cs2)CC1)NCc1ccc2c(c1)OCO2` is higher in growth inhibition: 5.4% for the first, 50% for the second.

First: COc1c(F)c(F)c(-c2csc(N)n2)c(F)c1F
Second: COc1cc(-c2noc(C3CCCN(S(=O)(=O)c4cccc(Cl)c4)C3)n2)cc(OC)c1OC (centres undefined)
The growth inhibition of the first is lower: 9.92% for the first, 35.2% for the second.

Going from `CNC(=O)Nc1cc(C(C)(C)C)no1` to `Cc1cc(NC(=O)CN2CCC(O)(c3cccc(F)c3)CC2)no1`, the growth inhibition rises from -22.1% to -18.6%.

Going from `O=C(NCc1ccco1)c1cc2sccc2n1Cc1ccc(F)cc1` to `O=C(NCc1ccco1)c1sc2cccc(F)c2c1Cl`, the growth inhibition falls from 56.9% to -1.49%.

First: Cc1cccc(NC(=O)CSC(N)=O)c1C
Second: CCOC(=O)CSc1nnc(-c2cccc(Br)c2)o1
The growth inhibition of the first is lower: -15.7% for the first, -4.64% for the second.

Going from `O=C(O)C1CC=CCC1C(=O)NCCc1ccccc1` (centres undefined) to `COc1ccc(CCNC(=O)c2ccco2)cc1`, the growth inhibition rises from -21.4% to -4.03%.

First: O=C(NCCCNCc1ccccc1)c1ccc(/C=N/O)nc1
Second: CCOc1ccc2nc(NCCNS(=O)(=O)c3ccccc3)c(C#N)cc2c1
The growth inhibition of the first is lower: -12.5% for the first, -0.48% for the second.

First: CCCn1c(=O)c2[nH]c(C3CCCC3)nc2n(CCC)c1=O
Second: Cc1oc(-c2ccccc2F)nc1CS(=O)(=O)CC(=O)NCCCN(C)C1CCCCC1
The growth inhibition of the first is higher: 5.97% for the first, -1.97% for the second.

First: O.O.O.O=S(=O)([O-])OC[C@H]1O[C@@H](O[C@]2(COS(=O)(=O)[O-])O[C@H](OS(=O)(=O)[O-])[C@@H](OS(=O)(=O)[O-])[C@@H]2OS(=O)(=O)[O-])[C@H](OS(=O)(=O)[O-])[C@@H](OS(=O)(=O)[O-])[C@@H]1OS(=O)(=O)[O-].[Al]
Second: N#CCCN1CCN(S(=O)(=O)c2ccc(S(=O)(=O)NC3CCCCC3)cc2)CC1
The growth inhibition of the first is lower: -6.62% for the first, -0.61% for the second.

Compared with `Cc1noc(C)c1S(=O)(=O)N(CC(=O)NCc1ccc(Cl)cc1)c1ccc2c(c1)OCO2`, `O=C(Cn1nnc(-c2ccc3c(c2)OCO3)n1)NCc1ccco1` is higher in growth inhibition: -5.56% for the first, 7.12% for the second.

First: N#Cc1nc(COc2ccc(Cl)cc2)oc1N1CCCC1
Second: COc1ccc2nc(N3CCCC(O)C3)c(C#N)cc2c1 (centres undefined)
The growth inhibition of the first is higher: 7.84% for the first, 5.39% for the second.

First: O=C(NCCCCO)C(F)(F)C(F)(F)C(F)(F)C(=O)NCCCCO
Second: O=C(NCCCN1CCCCCC1)C1CC(=O)N(C2CCCC2)C1 (centres undefined)
The growth inhibition of the first is higher: -11% for the first, -11.7% for the second.

Going from `CCOCC(=O)Nc1sc2c(c1C(=O)OCC)CCCC2` to `CC1(C)CC(=O)c2cc(OCC(=O)NCC3CCCO3)ccc2O1` (centres undefined), the growth inhibition falls from 42.8% to -5%.

Going from `Cc1nc(SC(C)C)[nH]c(=O)c1Cc1ccccc1` to `Cc1c(C(=O)N2CCOCC2)[nH]c2ccc(OCc3ccccc3)cc12`, the growth inhibition rises from 0% to 1.84%.

First: CCOc1ccccc1NC(=O)C1CCN(S(=O)(=O)c2c(C)nn(C)c2C)CC1
Second: CCOc1ccc(S(=O)(=O)n2ccnc2)c2ccccc12
The growth inhibition of the first is lower: -6.48% for the first, 3.73% for the second.

Going from `O=c1c(-c2ccccc2)coc2c(CN3CCOCC3)c(O)ccc12` to `COc1ccc(N2CCN(Cc3cc(=O)oc4ccc5ccccc5c34)CC2)cc1`, the growth inhibition rises from -9.34% to 11.6%.

First: O=C(Nc1ccccc1N1CCN(c2ccccc2)CC1)c1cccc(F)c1
Second: O=C(Nc1ccccc1N1CCCCC1)c1ccc2nccnc2c1
The growth inhibition of the first is lower: 17.8% for the first, 28.8% for the second.

Going from `O=C(Nc1ccccc1F)C1C2C=CC3(O2)C1C(=O)N(c1cccnc1)C3C(=O)NC1CCCCC1` (centres undefined) to `CS(=O)(=O)N(CC(=O)N1CCN(c2cccc(Cl)c2)CC1)c1ccccc1`, the growth inhibition rises from -12.5% to 1.41%.

First: COc1ccc(-c2nc(CS(=O)CC(=O)N3CCc4ccccc4C3)c(C)o2)cc1 (centres undefined)
Second: Fc1ccccc1C(c1nnnn1Cc1ccc2c(c1)OCO2)N1CCN(Cc2ccccc2)CC1 (centres undefined)
The growth inhibition of the first is lower: 3.93% for the first, 20.4% for the second.

Going from `CCCc1cc(=O)[nH]c(SCc2ccc(C#N)cc2)n1` to `CCC(C)(C)n1nnnc1C(c1cccs1)N1CCN(Cc2ccccc2)CC1` (centres undefined), the growth inhibition falls from 14.9% to 4.31%.

In the case of `Cc1cc(C)c(C#N)c(SCS(=O)c2ccc(C(C)(C)C)cc2)n1` (centres undefined), the growth inhibition was 70.6% (active).
With `N#Cc1nc(Cc2ccccc2)oc1NCCc1ccccc1` the growth inhibition was 74.2% (active).
For `COCCNc1nc(-n2nc(C)cc2C)nc2sc3c(c12)CCCC3`, the growth inhibition was 94.3% (active).
In the case of `Cc1cc(C)n(-c2nc(SCC(=O)N3CCCC3)c3c4c(sc3n2)CCCC4)n1`, the growth inhibition was 85.9% (active).
For `COC(=O)CNS(=O)(=O)c1ccc(Cc2ccc(S(=O)(=O)NCC(=O)OC)cc2)cc1`, the growth inhibition was 69.7% (active).
For `CS(=O)(=O)N(Cc1nc2sc3c(c2c(=O)[nH]1)CCCC3)C1CCCCC1`, the growth inhibition was 83.8% (active).
For `CC1CCCC(C)N1C(=O)CN1CCN(c2nc(-c3ccc(F)cc3)cs2)CC1` (centres undefined), the growth inhibition was 100% (active).
With `CCOC(=O)c1cc2sccc2n1Cc1ccc(C#N)cc1` the growth inhibition was 62.5% (active).
For `CC1CCCN(c2ccc(C(=O)NCCc3ccccc3)cn2)C1` (centres undefined), the growth inhibition was 61.4% (active).
For `CC1CCN(c2oc(-c3ccccc3F)nc2C#N)CC1`, the growth inhibition was 71.3% (active).
In the case of `CCOC(=O)c1c(NC(=O)CSc2nnc(C)c(=O)[nH]2)sc2c1CCC2`, the growth inhibition was 66.5% (active).
With `Cc1nc2nc(COc3ccccc3)[nH]n2c(=O)c1Cc1ccccc1` the growth inhibition was 100% (active).
With `CCOC(=O)c1c(CN2CCOCC2)n(-c2ccccc2)c2ccc(O)cc12` the growth inhibition was 65.2% (active).
For `O=C(Nc1ccccc1N1CCCCC1)c1cccc(F)c1`, the growth inhibition was 100% (active).
In the case of `CCOc1ccc2nc(N3CCCN(C(=O)Nc4ccccc4C)CC3)c(C#N)cc2c1`, the growth inhibition was 62.3% (active).
With `Cc1ccccc1-c1nc(CS(=O)(=O)CC(=O)N2CCc3ccccc3C2)c(C)o1` the growth inhibition was 63% (active).
For `Fc1ccc(Cn2nnnc2C(c2cccs2)N2CCCCCC2)cc1` (centres undefined), the growth inhibition was 85.7% (active).
With `CCOC(=O)C1C(=O)C=C(c2ccc(OC)cc2)CC1c1ccco1` (centres undefined) the growth inhibition was 85.4% (active).
